The values that follow come from ChEMBL document CHEMBL3272081, “Oxytocin analogues with combined high smooth muscle and negligible antidiuretic activities. Investigation of position 7 in neurohypophyseal hormones” (J Med Chem, 1976).

SMILES strings stand for the structures. Active and inactive are the calls of the source. No cut-off for these calls is given here. Bridge positions count the residues as written; N and C are the ends. Square brackets hold non-standard residues; d marks the D form. Peptide text beside a SMILES is read from it. Mpa = O=C(O)CCS

Series [1] has as its system Rattus norvegicus. Kind of series: Induction of vasodepressor activity in anesthetized male rat at 0.5 mg.
Series [2] addresses T1, Oxytocin receptor (Homo sapiens) (UniProt P30559).
T1 sequence (whole entry): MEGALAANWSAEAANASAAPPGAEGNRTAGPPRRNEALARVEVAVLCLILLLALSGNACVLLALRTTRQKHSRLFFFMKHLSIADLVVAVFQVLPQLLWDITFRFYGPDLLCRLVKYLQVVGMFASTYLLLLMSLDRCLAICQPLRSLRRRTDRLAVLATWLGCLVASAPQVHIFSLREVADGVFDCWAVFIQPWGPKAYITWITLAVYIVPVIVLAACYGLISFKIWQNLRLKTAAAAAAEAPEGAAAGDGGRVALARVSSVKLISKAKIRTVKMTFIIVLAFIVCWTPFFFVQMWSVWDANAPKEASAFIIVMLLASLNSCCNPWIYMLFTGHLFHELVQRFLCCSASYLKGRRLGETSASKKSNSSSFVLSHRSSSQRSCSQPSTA
Kind of series: Activity at oxytocin receptor (unknown origin) assessed as oxytocic activity.

The test system of the next series is Gallus gallus. Kind of series: Induction of vasodepressor activity in conscious chicken. It is filed as functional.
Series [3] concerns the target T2, Oxytocin receptor (Rattus norvegicus) (UniProt P70536).
T2 sequence (whole entry): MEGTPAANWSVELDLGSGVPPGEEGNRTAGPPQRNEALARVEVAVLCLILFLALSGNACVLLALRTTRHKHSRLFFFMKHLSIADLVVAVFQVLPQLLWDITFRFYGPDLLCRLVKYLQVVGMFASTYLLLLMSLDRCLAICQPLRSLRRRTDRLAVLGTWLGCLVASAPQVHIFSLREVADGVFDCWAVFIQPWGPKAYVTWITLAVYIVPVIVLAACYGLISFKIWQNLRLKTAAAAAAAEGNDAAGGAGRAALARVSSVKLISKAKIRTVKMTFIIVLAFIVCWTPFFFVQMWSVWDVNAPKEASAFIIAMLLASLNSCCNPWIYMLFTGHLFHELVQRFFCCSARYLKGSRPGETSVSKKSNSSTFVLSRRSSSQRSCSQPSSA
Nature of the series: Activity at rat oxytocin receptor in rat uterus assessed as uterotonic activity. In kind it is tissue-based. A digest of the protocol: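 Isolated uterine horns from virgin rats in natural estrus, Holton method as modified by Munsick, bathed in Mg²⁺-free van Dyke–Hastings solution. Specific activity is derived against the USP standard by a Schild four-point design or by matches. Expressed as USP U/mg ± SEM, with at least three animals per determination.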

Series [4] is filed under the species Rattus norvegicus. Nature of the series: Antidiuretic activity in rat. It is filed as functional, Urine. A digest of the protocol:
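Anesthetized male rats, Jeffers et al. method as modified by Sawyer. Specific activity is obtained against the USP standard using a Schild four-point design or matches. Reported as USP U/mg ± SEM, five animals per determination.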

The species entered for series [5] is Rattus norvegicus. Kind of series: Pressor activity in rat. In kind it is functional. Put shortly:
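Anesthetized male rats, per the U.S. Pharmacopeia. Potency is estimated by matches, with the USP posterior pituitary standard always injected before the analogue. Before each analogue dose, several standard doses are confirmed to give reproducible, unattenuated responses. Reported as USP U/mg ± SEM, five animals.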

The species named for a further series is Oryctolagus cuniculus. Kind of series: Induction of oxytocic activity in rabbit assessed as milk ejection. In kind it is functional.
Series [6] is described as follows: Drug metabolism in rat uterine homogenate assessed as compound inactivation after 60 mins. It is filed as ADME, tissue-based, Uterus. As to conditions: read-out: Drug metabolism.
Series [7] in a line: Drug metabolism in rat uterine homogenate assessed as compound inactivation after 30 mins. In kind it is ADME, tissue-based, Uterus. As to conditions: read-out: Drug metabolism.
Series [8] is filed under the species Rattus norvegicus. Nature of the series: Pressor activity in rat after 45 mins. In kind it is functional, organism-based.

With `CC[C@H](C)[C@@H]1NC(=O)[C@H](Cc2ccc(O)cc2)NC(=O)[C@@H](N)CSSC[C@@H](C(=O)NCC(=O)N[C@@H](CC(C)C)C(=O)NCC(N)=O)NC(=O)[C@H](CC(N)=O)NC(=O)[C@H](CCC(N)=O)NC1=O` (H-CYIQNCGLG-NH2; disulfide 1-6), the Activity was 25 mmHg in the series on Rattus norvegicus [1]; 68 U/mg in series [2]; 5.3 USP-U/mg in the series with Gallus gallus; 65 USP-U/mg in [3]; “<=0.01 USP-U/mg” in the series listed under Rattus norvegicus [4]; 0.3 USP-U/mg in the series listed under Rattus norvegicus [5]. The Activity in the series listed under Oryctolagus cuniculus turned out to be 224 USP-U/mg.

On to `CC[C@H](C)[C@@H]1NC(=O)[C@H](Cc2ccc(O)cc2)NC(=O)[C@@H](N)CSSC[C@@H](C(=O)N[C@@H](C)C(=O)N[C@@H](CC(C)C)C(=O)NCC(N)=O)NC(=O)[C@H](CC(N)=O)NC(=O)[C@H](CCC(N)=O)NC1=O` (H-CYIQNCALG-NH2; disulfide 1-6), for which the Activity is 4.8 USP-U/mg with Gallus gallus, 22 USP-U/mg in series [3], 0.08 USP-U/mg in the series filed under Rattus norvegicus [4] and 0.4 USP-U/mg in the series filed under Rattus norvegicus [5].

As to `CC[C@H](C)[C@@H]1NC(=O)[C@H](Cc2ccc(O)cc2)NC(=O)CCSSC[C@@H](C(=O)NCC(=O)N[C@@H](CC(C)C)C(=O)NCC(N)=O)NC(=O)[C@H](CC(N)=O)NC(=O)[C@H](CCC(N)=O)NC1=O` ([Mpa]YIQNCGLG-NH2; disulfide 1-6), in series [6], the metabolised at 1 h came to 30%. Also, the Activity with Gallus gallus is 17 USP-U/mg; in series [3], 355 USP-U/mg; in the series listed under Rattus norvegicus [4], 0.062 USP-U/mg; in the series filed under Rattus norvegicus [5], 0.5 USP-U/mg. Also, in [7], the metabolised at 0.5 h amounted to 3%.

On to `CC[C@H](C)[C@@H]1NC(=O)[C@H](Cc2ccc(O)cc2)NC(=O)[C@@H](N)CSSC[C@@H](C(=O)N2CCC[C@H]2C(=O)N[C@@H](CC(C)C)C(=O)NCC(N)=O)NC(=O)[C@H](CC(N)=O)NC(=O)[C@H](CCC(N)=O)NC1=O` [OXYTOCIN], for which the Activity worked out at 507 USP-U/mg with Gallus gallus; 546 USP-U/mg in series [3]; 2.7 USP-U/mg in the series listed under Rattus norvegicus [4]; 3.1 USP-U/mg in the series filed under Rattus norvegicus [5]; 440 USP-U/mg in the series filed under Oryctolagus cuniculus. The result in the series filed under Rattus norvegicus [8] was Active.

In the case of `CC[C@H](C)[C@@H]1NC(=O)[C@H](Cc2ccc(O)cc2)NC(=O)CCSSC[C@@H](C(=O)N[C@@H](C)C(=O)N[C@@H](CC(C)C)C(=O)NCC(N)=O)NC(=O)[C@H](CC(N)=O)NC(=O)[C@H](CCC(N)=O)NC1=O` ([Mpa]YIQNCALG-NH2; disulfide 1-6), the Activity in the series on Gallus gallus stood at 9.8 USP-U/mg; in series [3], 123 USP-U/mg; in the series listed under Rattus norvegicus [4], 0.17 USP-U/mg; in the series listed under Rattus norvegicus [5] it was 0.5 USP-U/mg.

On to `CC[C@H](C)[C@@H]1NC(=O)[C@H](Cc2ccc(O)cc2)NC(=O)CCSSC[C@@H](C(=O)N2CCC[C@H]2C(=O)N[C@@H](CC(C)C)C(=O)NCC(N)=O)NC(=O)[C@H](CC(N)=O)NC(=O)[C@H](CCC(N)=O)NC1=O`, for which the Activity with Gallus gallus amounted to 975 USP-U/mg; in series [3], 803 USP-U/mg; in the series listed under Rattus norvegicus [4] it was 19 USP-U/mg; in the series listed under Rattus norvegicus [5], 1.44 USP-U/mg; in the series filed under Oryctolagus cuniculus it was 541 USP-U/mg.
